The values that follow come from ChEMBL document CHEMBL5252608, “Eremoxylarins D-J, Antibacterial Eremophilane Sesquiterpenes Discovered from an Endolichenic Strain of Xylaria hypoxylon” (J Nat Prod, 2023).

≈ marks a conversion by molar mass, not a printed value. Bounds are passed on as bounds.

The term MIC denotes the lowest concentration that inhibits growth of the organism. A word on the CC50: it is the concentration that lowers cell viability or growth by half.

Holding throughout (assay type): functional
Assay [1] concerns Staphylococcus aureus. As to the kind of experiment: Antibacterial activity against Staphylococcus aureus CIP 53.156 assessed as bacterial growth inhibition incubated for 24 hrs by optical density based microplate reader analysis. The method, boiled down:
(§1)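 Broth microdilution in LB per CLSI, in triplicate; compounds dissolved in DMSO (stock 5 mg/mL; gentamicin stock 10 mg/mL as positive control), serially diluted 1:2. Wells inoculated with 10⁶ CFU/mL, incubated 24 h at 37 °C, with solvent as negative control. OD 630 nm read before and after incubation; MIC taken as the lowest-concentration clear well. Wells also plated on LB agar for 24 h at 37 °C.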

The test system of assay [2] is Staphylococcus aureus. The assay can be described thus: Antibacterial activity against methicillin resistant Staphylococcus aureus DSM 13661 assessed as bacterial growth inhibition incubated for 24 hrs by optical density based microplate reader analysis. An outline of the steps: (§2)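 Broth microdilution per CLSI, in triplicate: compounds as 5 mg/mL DMSO stocks (gentamicin 10 mg/mL stock as positive control), serially diluted 1:2 in LB. Wells inoculated with 10⁶ CFU/mL, 24 h at 37 °C, solvent-only negative control. OD630 read before and after incubation. MIC taken as the lowest-concentration clear well, i.e. no visible growth.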

Assay [3] relates to Staphylococcus epidermidis. As to the kind of experiment: Antibacterial activity against Staphylococcus epidermidis CIP 53.124 assessed as bacterial growth inhibition incubated for 24 hrs by optical density based microplate reader analysis. The method, boiled down: as §1
The test system of another assay is Escherichia coli. As to the kind of experiment: Antibacterial activity against […] Escherichia coli CIP 54.8 assessed as bacterial growth inhibition incubated for 24 hrs by optical density based microplate reader analysis. The method, boiled down:
as §2

For another assay, the system named is Pseudomonas aeruginosa. The assay can be described thus: Antibacterial activity against Pseudomonas aeruginosa CIP A22 assessed as bacterial growth inhibition incubated for 24 hrs by optical density based microplate reader analysis. The method, boiled down:
as §1

A further assay relates to Huh-7. The assay can be described thus: Cytotoxicity against human Huh-7 cells assessed as cell growth inhibition measured after 24 hrs by MTS assay. An outline of the steps: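 Huh-7 cells (DMEM with glutaMAX-I, 10% FBS, 37 °C, 5% CO₂), 6×10^4 per well, allowed 16 h before 24 h exposure to increasing compound concentrations (DMSO stocks 100 mM). Viability by MTS, formazan absorbance at 490 nm; CC50 derived. Mean ± SEM of 3 experiments.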

Take `C=C(C=O)[C@H]1CC=C2[C@H](OC(=O)/C(C)=C/C=C/CCCCC)CC[C@H](C(=O)O)[C@@]2(C)C1`: the MIC is 1.56 µg/mL (≈ 3.64 µM) in the assay with Staphylococcus aureus [1]; 3.1 µg/mL (≈ 7.23 µM) with Staphylococcus aureus [2]; 3.1 µg/mL (≈ 7.23 µM) in assay [3]; above 50 µg/mL in the assay on Escherichia coli; above 50 µg/mL in the assay with Pseudomonas aeruginosa. For the same compound, in the assay on Huh-7, the CC50 was 184 µM.

For `C=C(C=O)[C@H]1CC=C2[C@H](OC(=O)/C(C)=C/CCCCCCC)CC[C@H](C(=O)O)[C@@]2(C)C1`, the MIC with Staphylococcus aureus [1] is 0.39 µg/mL (≈ 0.906 µM); in the assay on Staphylococcus aureus [2], 1.56 µg/mL (≈ 3.62 µM); in assay [3], 1.56 µg/mL (≈ 3.62 µM); with Escherichia coli it was above 50 µg/mL; in the assay with Pseudomonas aeruginosa, above 50 µg/mL. The CC50 in the assay with Huh-7 was 48.1 µM.

As for GENTAMICIN, the MIC in the assay with Staphylococcus aureus [1] was 3.91 µg/mL; with Staphylococcus aureus [2] it was 250 µg/mL; in assay [3] it was above 250 µg/mL; in the assay with Escherichia coli it was 3.91 µg/mL; in the assay on Pseudomonas aeruginosa it was 1.95 µg/mL.
